SKN-1 block: blocks SKN-1 activity in C. elegans; inhibition, % at 21.8 µM; C. elegans VP596 Pgst-4::GFP/RFP ratio, acrylamide-induced, 24 h; AID 624304; hit rate 0.49% among 360,000;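 active means interference check ratio from 0.5 to 1.5 plus GFP to RFP signal ratio inhibition reaching or exceeding a fixed threshold, cut at about 30% in these data, passing the limit was not always enough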
Rce1 inhib: blocks yeast Ras-converting enzyme | AID 2563 | hit rate 0.27% among 290,000 | calls only | yeast membranes, quenched prenylated peptide cleavage fluorescence | Q03530;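 active means fall in fluorescence gain of 50% or more versus controls, with final raw signal at or below 3038400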
Target sequence (Q03530 whole entry, looked up): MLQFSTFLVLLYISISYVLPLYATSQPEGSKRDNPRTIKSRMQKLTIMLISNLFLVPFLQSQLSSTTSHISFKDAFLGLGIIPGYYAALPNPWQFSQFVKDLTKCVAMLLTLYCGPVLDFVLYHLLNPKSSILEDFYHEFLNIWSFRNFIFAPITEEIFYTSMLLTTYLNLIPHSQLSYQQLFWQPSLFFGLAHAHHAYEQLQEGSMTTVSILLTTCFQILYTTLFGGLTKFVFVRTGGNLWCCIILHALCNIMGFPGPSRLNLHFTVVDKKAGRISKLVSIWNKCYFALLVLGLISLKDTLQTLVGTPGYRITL
Myeloid diff MLP: compounds promoting myeloid differentiation. ER-HoxA9 myeloid progenitors, lysozyme-GFP differentiation, flow cytometry. calls only at 10 µM. hit rate 1% among 360,000. AID 624256;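 active means normalized GFP-positive differentiation at or above the plate's own cutoff, the solvent-only control mean plus 3 SD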;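 further: cells exposed to compound for four days before flow analysis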
GRK2 inh: inhibitors of human GRK2 displacing RNA aptamer; P25098; AID 488847; inhibition of aptamer binding, % at 10 µM; hit rate 0.59% among 330,000; bead flow cytometry, FAM-aptamer displacement from GRK2;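 active means inhibition of aptamer binding above 40%, roughly 3 SD of noise, on plates passing a quality check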;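 further: median bead fluorescence of bound FAM aptamer so fluorescent compounds give negative values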
T cell HTS: T cell immune modulation candidate; response (vesicle binding), % at 7 µM; AID 2052; hit rate 0.068% among 330,000; 2C CD8+ T cell-vesicle binding, flow cytometry; hits give low values;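 active means response, share of CD8 T cells binding vesicles, and their 90th percentile fluorescence all below set limits, cut at about 80% in these data, passing the limit was not always enough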;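 further: values below 100% mean blocked vesicle binding to the CD8+ T cells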
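System: murine 2C transgenic CD8+ T lymphocytes; also added: QL9-loaded Drosophila micro-vesicles; times: binding 1.5 h at 37 °C; measured by: flow cytometry, PE anti-B7-1 (FL2) versus Alexa647 anti-CD8 (FL8), PFA-fixed; control set: Peptide-free naked vesicles (low) and QL9 vesicles with 0.7% DMSO vehicle (high)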
Rin1 Abl inh: inhibitors of human Rin1-Abl protein interaction; TR-FRET Rin1/Abl binding, biochemical; P00519+Q13671; inhibition, % at 7.35 µM; hit rate 0.4% among 360,000; in the data active means inhibition above about 5%, passing the limit was not always enough
Hits are given with their value. An excerpt weighted towards active compounds, which were near 2.6% of everything screened.

For COc1ccc(-n2c(Cc3cccn3C)nnc2SCC(=O)Nc2ccccc2F)cc1 the results were SKN-1 block inactive, Rce1 inhib inactive, Myeloid diff MLP inactive, GRK2 inh inactive, T cell HTS inactive and Rin1 Abl inh inactive.
For Brc1ccc(OCc2cn3ccccc3n2)cc1 the results were SKN-1 block 48, Rce1 inhib inactive, Myeloid diff MLP inactive, GRK2 inh inactive, T cell HTS inactive and Rin1 Abl inh inactive.
Screening Cn1nc(-c2ccc(Cl)cc2)c2cc(C(=O)N3CCN(c4ccccn4)CC3)sc21 returned SKN-1 block inactive, Rce1 inhib inactive, Myeloid diff MLP active, GRK2 inh inactive, T cell HTS inactive and Rin1 Abl inh inactive.
`CCn1c(C)c(C(C)=O)c(N2CCN(c3ccccc3)CC2)nc1=S` gave SKN-1 block inactive, Rce1 inhib inactive, Myeloid diff MLP inactive, GRK2 inh inactive, T cell HTS inactive and Rin1 Abl inh inactive.
Cc1nnc(SCc2nnc(-c3ccccc3Br)o2)s1 was read as SKN-1 block inactive, Rce1 inhib inactive, Myeloid diff MLP inactive, GRK2 inh inactive, T cell HTS inactive and Rin1 Abl inh inactive.
`OCc1cccc(-c2csc(C(O)(c3ccccc3)C(F)(F)F)n2)c1` (centres undefined) gave SKN-1 block 35, Myeloid diff MLP inactive and Rin1 Abl inh inactive.
Screening CCCCN1C(=N)N([C@@H](CCC)CN2CCC[C@H]2CN2C(N)=NC[C@H]2C(C)C)C[C@H]1[C@H](C)CC returned SKN-1 block inactive, Myeloid diff MLP inactive, GRK2 inh 100, T cell HTS inactive and Rin1 Abl inh inactive.
O=c1c2ccccc2nc2oc3ccccc3n12 was read as SKN-1 block inactive, Rce1 inhib inactive, Myeloid diff MLP inactive, GRK2 inh inactive, T cell HTS inactive and Rin1 Abl inh inactive.
Screening O=C1Nc2ccccc2Oc2cc([N+](=O)[O-])cc(Oc3ccccc3)c21 returned SKN-1 block inactive, Rce1 inhib inactive, Myeloid diff MLP active, GRK2 inh inactive, T cell HTS inactive and Rin1 Abl inh inactive.
For Clc1ccc2nc(-c3ccc(Br)s3)cn2c1 the results were SKN-1 block 70, Rce1 inhib inactive, Myeloid diff MLP inactive, GRK2 inh inactive, T cell HTS inactive and Rin1 Abl inh inactive.
`Cc1cccc(S(=O)(=O)Nc2nc3ccccc3nc2OC(C)C)c1` gave SKN-1 block inactive, Rce1 inhib inactive, Myeloid diff MLP inactive, GRK2 inh 58, T cell HTS inactive and Rin1 Abl inh inactive.
`CCc1ccccc1NC(=S)N(CCCN(C)C)Cc1cc2cc3c(cc2[nH]c1=O)OCO3` gave SKN-1 block inactive, Rce1 inhib active, Myeloid diff MLP inactive, GRK2 inh inactive, T cell HTS inactive and Rin1 Abl inh inactive.
`CN1/C(=C\C(=S)NC(=O)c2ccc([N+](=O)[O-])cc2)C(C)(C)c2ccccc21` gave SKN-1 block inactive, Rce1 inhib inactive, Myeloid diff MLP inactive, GRK2 inh inactive, T cell HTS inactive and Rin1 Abl inh inactive.
Screening CC(=O)Oc1cc(O)c2c(=O)c(OC(C)=O)c(-c3ccc(OC(C)=O)c(OC(C)=O)c3)oc2c1 returned SKN-1 block inactive, Rce1 inhib inactive, Myeloid diff MLP inactive, GRK2 inh inactive, T cell HTS 65.3 and Rin1 Abl inh inactive.
Screening Cc1cc(-c2ccc(N3CCOCC3)cc2)nc2ccccc12 returned SKN-1 block inactive, Rce1 inhib inactive, Myeloid diff MLP active, GRK2 inh inactive, T cell HTS inactive and Rin1 Abl inh inactive.
`COc1cc([N+](=O)[O-])cc(/C=N\NC(=O)C2COc3ccccc3O2)c1O` (centres undefined) gave SKN-1 block inactive, Rce1 inhib inactive, Myeloid diff MLP inactive, GRK2 inh inactive, T cell HTS inactive and Rin1 Abl inh inactive.
`Cc1nnsc1C(=O)N1CCC(C(=O)c2ccccc2)CC1` gave SKN-1 block inactive, Rce1 inhib inactive, Myeloid diff MLP inactive, GRK2 inh inactive, T cell HTS inactive and Rin1 Abl inh inactive.
For O=C(NNC(=O)c1ccccn1)c1ccc(OC(F)F)cc1 the results were SKN-1 block inactive, Myeloid diff MLP inactive, GRK2 inh inactive, T cell HTS inactive and Rin1 Abl inh inactive.
For CC(=O)N(Cc1ccc(F)cc1)C1=C(NCc2ccccc2)C(=O)c2ccccc2C1=O the results were SKN-1 block inactive, Rce1 inhib inactive, Myeloid diff MLP active and Rin1 Abl inh inactive.
`CCC(=O)Oc1ccc2c(C)cc(=O)oc2c1C(=O)c1ccccc1` gave SKN-1 block inactive, Rce1 inhib inactive, Myeloid diff MLP inactive, GRK2 inh inactive, T cell HTS inactive and Rin1 Abl inh inactive.
Screening Cc1ccc(S(=O)(=O)CCC(=O)Nc2ccc3c(c2)OCO3)cc1 returned SKN-1 block inactive, Rce1 inhib inactive, Myeloid diff MLP inactive, GRK2 inh inactive, T cell HTS inactive and Rin1 Abl inh inactive.
Screening CC(Cc1ccccc1)C(=O)NCc1ccncc1 (centres undefined) returned SKN-1 block inactive, Rce1 inhib inactive, Myeloid diff MLP inactive and Rin1 Abl inh inactive.
`CC(C)NC(=O)CCc1nnc(Cc2cccc(C(F)(F)F)c2)o1` gave SKN-1 block inactive, Rce1 inhib inactive, Myeloid diff MLP inactive, GRK2 inh inactive, T cell HTS inactive and Rin1 Abl inh inactive.
For CC(C)N1CCN(Cc2ccc(OCc3ccccc3)cc2)CC1CCO (centres undefined) the results were SKN-1 block inactive, Rce1 inhib active, Myeloid diff MLP inactive, GRK2 inh inactive, T cell HTS inactive and Rin1 Abl inh inactive.
For CC(=O)Nc1sc2c(c1-c1nc3ccccc3s1)CN(C(C)C)CC2 the results were SKN-1 block inactive, Myeloid diff MLP inconclusive, GRK2 inh inactive, T cell HTS inactive and Rin1 Abl inh inactive.
For CCOC(=O)CC(=O)CSc1nc(-c2cccnc2)cc(C)c1C#N the results were SKN-1 block inactive, Rce1 inhib inactive, Myeloid diff MLP inactive, GRK2 inh inactive, T cell HTS inactive and Rin1 Abl inh inactive.
Cc1oc(-c2ccc(Cl)cc2)nc1CN1CCCC(C(=O)N2CCN(C(=O)c3ccco3)CC2)C1 (centres undefined) was read as SKN-1 block inactive, Rce1 inhib inactive, Myeloid diff MLP active, GRK2 inh inactive, T cell HTS inactive and Rin1 Abl inh inactive.
Screening CC(C)Cc1nnc(NC(=O)CC(C)c2ccccc2)s1 (centres undefined) returned SKN-1 block inactive, Rce1 inhib inactive, Myeloid diff MLP inactive, GRK2 inh inactive, T cell HTS inactive and Rin1 Abl inh inactive.
Screening CC(=O)N1C2=CCCC3CCCCC23c2ccccc21 (centres undefined) returned SKN-1 block inactive, Myeloid diff MLP active and Rin1 Abl inh inactive.
O=[N+]([O-])c1cccc2c3c([nH]c12)CCCC3 was read as SKN-1 block inactive, Rce1 inhib inactive, Myeloid diff MLP inactive, GRK2 inh inactive, T cell HTS inactive and Rin1 Abl inh inactive.
For Cc1ccc2nc(-c3ccc(N)cc3)sc2c1 the results were SKN-1 block 42, Rce1 inhib inactive, Myeloid diff MLP inactive, GRK2 inh inactive, T cell HTS inactive and Rin1 Abl inh inactive.
Screening Nc1cc(=O)[nH]c(SCC(=O)Nc2cccc([N+](=O)[O-])c2)n1 returned SKN-1 block inactive, Rce1 inhib inactive, Myeloid diff MLP active, GRK2 inh inactive, T cell HTS inactive and Rin1 Abl inh inactive.

Screens (PubChem BioAssay)
